Measured values: ChEMBL document CHEMBL1157985, “Antiplasmodial and cytotoxic activity of natural bisbenzylisoquinoline alkaloids” (J Nat Prod, 1999)

Tests used:
Plasmodium falciparum [1] = experiment: Antiplasmodial activity against chloroquine-resistant Plasmodium falciparum W2 infected human erythrocytes as [3H]hypoxanthine uptake after 24 hrs; format: functional, organism-based
Outline: (§1)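 P. falciparum (D6, W2) cultured in type A+ human erythrocytes, RPMI-1640 with NaHCO3, HEPES and 10% heat-inactivated human plasma, 37 °C under 5% O2/5% CO2/90% N2. Infected red cells at 0.5-1.0% parasitemia, 1.0% hematocrit exposed to compound, duplicate seven-point series, 24 h; then 0.5 μCi [3H]hypoxanthine per well for 18 h more. Filter harvest, scintillation counting; IC50 by nonlinear regression versus zero-drug controls.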

[2] = Selectivity index, ratio of ED50 for human KB cells to IC50 for […] Plasmodium falciparum D6; format: functional
Plasmodium falciparum [3] = experiment: Antiplasmodial activity against chloroquine-sensitive Plasmodium falciparum D6 infected human erythrocytes as [3H]hypoxanthine uptake after 24 hrs; format: functional, organism-based; outline: as §1
KB = experiment: Cytotoxicity against human KB cells after 72 hrs by SRB assay; format: functional; conditions: read-out: ED50 (the source's name)
Outline: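 KB-3 cells grown in DMEM with 10% FBS at 37 °C and 5% CO₂ to 60–70% confluence, then used 1 day after a medium change. Samples were dissolved in DMSO and serially diluted in 10% aqueous DMSO. 5×10⁴ cells were exposed for 72 h at 37 °C, then TCA-fixed, stained with 0.4% SRB and read at 515 nm. Zero-day control was subtracted and values expressed relative to solvent control; ED50 by nonlinear regression.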

[4] = Selectivity index, ratio of ED50 for human KB cells to IC50 for chloroquine-resistant Plasmodium falciparum W2; format: functional

## COc1ccc2cc1Oc1ccc(cc1)C[C@H]1c3c(cc(OC)c(OC)c3Oc3c4c(cc(OC)c3OC)[C@H](C2)N(C)CC4)CCN1C
Plasmodium falciparum [1]
  IC50: 110 nM
[2]
  Selectivity Index: 37.7
Plasmodium falciparum [3]
  IC50: 224 nM
KB
  EC50: 8400 nM
[4]
  Selectivity Index: 76.4

## C[C@@H]1CC[C@H]2[C@@H](C)C(=O)O[C@@H]3O[C@@]4(C)CC[C@@H]1[C@]32OO4 [ARTEMISININ]
Plasmodium falciparum [1]
  IC50: 14.6 nM
[2]
  Selectivity Index: >4680
Plasmodium falciparum [3]
  IC50: 15.1 nM
KB
  EC50: > 70900 nM
[4]
  Selectivity Index: >4860

## COc1cc2c3cc1Oc1cc(ccc1O)C[C@@H]1c4c(cc(OC)c(O)c4Oc4ccc(cc4)C[C@@H]3N(C)CC2)CC[N+]1(C)C.[Cl-]
Plasmodium falciparum [1]
  IC50: > 16400 nM
[2]
  Selectivity Index: >2.1
Plasmodium falciparum [3]
  IC50: 15300 nM
KB
  EC50: > 32800 nM
[4]
  Selectivity Index: 2

## COc1ccc2cc1Oc1ccc(cc1)C[C@H]1c3c(cc4c(c3Oc3cc5c(cc3OC)CCN[C@@H]5C2)OCO4)CCN1C
Plasmodium falciparum [1]
  IC50: 219 nM
[2]
  Selectivity Index: 84
Plasmodium falciparum [3]
  IC50: 79 nM
KB
  EC50: 6600 nM
[4]
  Selectivity Index: 30

## COc1ccc2cc1Oc1ccc(cc1)C[C@H]1c3c(cc(OC)c(OC)c3Oc3cc4c(cc3OC)CCN(C)[C@@H]4C2)CCN1C [OBABERINE]
Plasmodium falciparum [1]
  IC50: 347 nM
[2]
  Selectivity Index: 37
Plasmodium falciparum [3]
  IC50: 371 nM
KB
  EC50: 13800 nM
[4]
  Selectivity Index: 40

## COc1cc2c3cc1Oc1cc(ccc1O)C[C@@H]1c4c(cc5c(c4Oc4ccc(cc4)C[C@@H]3N(C(C)=O)CC2)OCO5)CCN1C
Plasmodium falciparum [1]
  IC50: 4030 nM
[2]
  Selectivity Index: 1.3
Plasmodium falciparum [3]
  IC50: 6890 nM
KB
  EC50: 8870 nM
[4]
  Selectivity Index: 2.2

## COc1ccc2cc1Oc1ccc(cc1)C[C@H]1c3c(cc(O)c(OC)c3Oc3cc4c(cc3OC)CCN(C)[C@@H]4C2)CCN1C
Plasmodium falciparum [1]
  IC50: 510 nM
[2]
  Selectivity Index: 49
Plasmodium falciparum [3]
  IC50: 214 nM
KB
  EC50: 10500 nM
[4]
  Selectivity Index: 21

## COc1cc2c(cc1O)[C@H](Cc1ccc(OC)c(Oc3ccc(C[C@H]4c5cc(OC)c(OC)cc5CCN4C)cc3)c1)N(C)CC2 [NEOTHALIBRINE]
Plasmodium falciparum [1]
  IC50: 135 nM
[2]
  Selectivity Index: 215
Plasmodium falciparum [3]
  IC50: 47 nM
KB
  EC50: 10100 nM
[4]
  Selectivity Index: 75

## COc1ccc2cc1Oc1cc3c(cc1OC)CCN(C)[C@@H]3Cc1ccc(cc1)Oc1c(O)c(OC)cc3c1[C@@H](C2)N(C)CC3
Plasmodium falciparum [1]
  IC50: 387 nM
[2]
  Selectivity Index: 60
Plasmodium falciparum [3]
  IC50: 128 nM
KB
  EC50: 7700 nM
[4]
  Selectivity Index: 20

## C=C[C@H]1CN2CC[C@H]1C[C@H]2[C@H](O)c1ccnc2ccc(OC)cc12 [QUININE]
Plasmodium falciparum [1]
  IC50: 250 nM
[2]
  Selectivity Index: >285
Plasmodium falciparum [3]
  IC50: 23.4 nM
KB
  EC50: > 55400 nM
[4]
  Selectivity Index: >222

## COc1ccc2cc1Oc1ccc(cc1)C[C@H]1c3c(cc(OC)c(OC)c3Oc3cc4c(cc3OC)CCN[C@@H]4C2)CCN1C
Plasmodium falciparum [1]
  IC50: 154 nM
[2]
  Selectivity Index: 130
Plasmodium falciparum [3]
  IC50: 75 nM
KB
  EC50: 9900 nM
[4]
  Selectivity Index: 64

## COc1cc2c3cc1Oc1cc(ccc1O)C[C@H]1c4c(cc(OC)c(c4O)OCc4ccc(cc4)CC3NCC2)CCN1C (stereo not given in full)
Plasmodium falciparum [1]
  IC50: 199 nM
[2]
  Selectivity Index: 24.6
Plasmodium falciparum [3]
  IC50: 348 nM
KB
  EC50: 8580 nM
[4]
  Selectivity Index: 43.2

## COc1cc2c3c4c1Oc1cc5c(cc1O4)[C@H](Cc1ccc(O)c(c1)Oc1ccc(cc1)C[C@@H]3NCC2)N(C)CC5
Plasmodium falciparum [1]
  IC50: 281 nM
[2]
  Selectivity Index: 79
Plasmodium falciparum [3]
  IC50: 48 nM
KB
  EC50: 3800 nM
[4]
  Selectivity Index: 14

## COc1ccc2cc1Oc1ccc(cc1)C[C@H]1c3cc(c(OC)cc3CCN1C)Oc1c(OC)c(OC)cc3c1[C@@H](C2)N(C)CC3
Plasmodium falciparum [1]
  IC50: 88 nM
[2]
  Selectivity Index: 40
Plasmodium falciparum [3]
  IC50: 260 nM
KB
  EC50: 10600 nM
[4]
  Selectivity Index: 120

## COc1ccc2cc1Oc1ccc(cc1)C[C@H]1c3c(cc(OC)c4c3Oc3cc5c(cc3O4)CCN(C)[C@H]5C2)CCN1C [ISOTRILOBINE]
Plasmodium falciparum [1]
  IC50: 788 nM
[2]
  Selectivity Index: 62
Plasmodium falciparum [3]
  IC50: 388 nM
KB
  EC50: 24000 nM
[4]
  Selectivity Index: 30

## COc1ccc2cc1Oc1cc3c(cc1OC)CCN[C@H]3Cc1ccc(cc1)Oc1c3c(cc4c1[C@@H](C2)N(C)CC4)OCO3
Plasmodium falciparum [1]
  IC50: 662 nM
[2]
  Selectivity Index: 7.5
Plasmodium falciparum [3]
  IC50: 1270 nM
KB
  EC50: 8800 nM
[4]
  Selectivity Index: 13.3

## COc1ccc2cc1Oc1cc3c(cc1OC)CCN=C3Cc1ccc(cc1)Oc1c3c(cc4c1[C@@H](C2)N(C)CC4)OCO3
Plasmodium falciparum [1]
  IC50: 2100 nM
[2]
  Selectivity Index: >6.8
Plasmodium falciparum [3]
  IC50: 4980 nM
KB
  EC50: > 33900 nM
[4]
  Selectivity Index: >16.1

## COc1ccc2cc1Oc1cc3c(cc1OC)CCN[C@@H]3Cc1ccc(cc1)Oc1c3c(cc4c1[C@@H](C2)N(C)CC4)OCO3
Plasmodium falciparum [1]
  IC50: 676 nM
[2]
  Selectivity Index: 27.1
Plasmodium falciparum [3]
  IC50: 530 nM
KB
  EC50: 14400 nM
[4]
  Selectivity Index: 21.2

## COc1ccc2cc1Oc1ccc(cc1)C[C@H]1c3c(cc(OC)c4c3Oc3cc5c(cc3O4)CCN=C5C2)CCN1C
Plasmodium falciparum [1]
  IC50: 464 nM
[2]
  Selectivity Index: 11
Plasmodium falciparum [3]
  IC50: 554 nM
KB
  EC50: 5000 nM
[4]
  Selectivity Index: 11
